Source: ChEMBL document CHEMBL3351432, “Microwave-assisted synthesis of phenanthroimidazole derivatives as stabilizer of c-myc G-quadruplex DNA” (Bioorg Med Chem, 2014)
Calls of active or inactive are those of the source. The rule behind the calls is not given here.

How the values were obtained:
MDA-MB-231 = test: Growth inhibition of human MDA-MB-231 cells after 72 hrs ny MTT assay; assay type: functional, cell-based; settings: MDA-MB-231, 72 h
Method in brief: (§1)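 MTT viability assay. Cells seeded at 3 × 10^3 per well and allowed 24 h, then treated 72 h with a concentration series from 1 mM DMSO stocks. MTT (5 mg/ml in PBS) added for 5 h, formazan dissolved in DMSO, absorbance read at 570 nm.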

MCF7 [1] = test: Growth inhibition of human MCF7 cells after 72 hrs by MTT assay; assay type: functional, cell-based; settings: MCF7, 72 h; method in brief: as §1
HeLa = test: Growth inhibition of human HeLa cells after 72 hrs by MTT assay; assay type: functional, cell-based; method in brief: as §1
[2] = Drug uptake in nucleus of human MCF7 cells at 10 uM after 24 hrs by fluorescence microscopy; assay type: ADME, cell-based; settings: mcf7, 24 h
Method in brief: (§2)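 MCF-7 cells seeded at 5 × 10^4 per well, exposed to compound at 10 μM for 24 h, then imaged by fluorescence microscopy for intracellular fluorescence and morphology.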

[3] = Drug uptake in cytoplasm of human MCF7 cells at 10 uM after 24 hrs by fluorescence microscopy; assay type: ADME, cell-based; settings: mcf7, 24 h; method in brief: as §2
MCF7 [4] = test: Induction of cell shrinking in human MCF7 cells at 10 uM after 24 hrs by fluorescence microscopy; assay type: functional, cell-based; method in brief: as §2
MCF7 [5] = test: Induction of cell membrane changes in human MCF7 cells assessed as roughening and unevening of cell membrane surface at 10 uM after 24 hrs by fluorescence microscopy; assay type: functional; method in brief: as §2
MCF7 [6] = test: Induction of apoptosis in human MCF7 cells assessed as cell membrane rupture at 10 uM after 24 hrs by fluorescence microscopy; assay type: functional, cell-based; method in brief: as §2
[7] = Binding affinity to c-myc G-quadruplex DNA (unknown origin) assessed as hypochromism at IL absorption at 20 uM by electronic spectra titration method
Method in brief: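 Titration in Tris-KCl buffer pH 7.2 with ligand held at 20 μM and G4 DNA added stepwise. 3 min incubation before each UV-vis spectrum. Hypochromism read at the intraligand band (250–300 nm).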

[8] = Binding affinity to c-myc G-quadruplex DNA (unknown origin) assessed as reduction in DNA CD signal strengths […] by CD spectroscopy; design: scale not given: the % may be the effect or the level left
Method in brief: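 CD of pre-folded c-myc G4 DNA (2 × 10^-6 M) in Tris-KCl buffer pH 7.2, 1 cm cell. Ligand added from 1 mM stock every 3 min, final range (0–118) × 10^-6 M.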

[9] = Binding affinity to c-myc G-quadruplex DNA (unknown origin) assessed as change in melting temperature at 1 uM by FRET assay
Method in brief: (§3)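 FAM/TAMRA dual-labelled c-myc oligonucleotide (1 μM) in Tris-KCl buffer pH 7.2, annealed at 92 °C for 5 min and slowly cooled to room temperature. Compound added at varying concentrations. Fluorescence melting curves recorded on a real-time PCR system, holding each temperature 30 s before each reading. Tm shift taken relative to the no-compound control.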

[10] = Binding affinity to c-myc G-quadruplex DNA (unknown origin) assessed as change in melting temperature at 3 uM by FRET assay; method in brief: as §3
[11] = Binding affinity to c-myc G-quadruplex DNA (unknown origin) assessed as increase in melting temperature by FRET assay; method in brief: as §3
[12] = Stabilization of c-myc G-quadruplex DNA (unknown origin) assessed as reduction in Taq polymerase-mediated 5' to 3' extension at 10 to 40 uM by PCR stop assay
Method in brief: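 PCR-stop assay in 1× PCR buffer with c-myc G4 DNA primer pair (10 pM each), dNTPs 0.16 mM, Taq 2.5 U and compound over 0–250 μM. Cycling: 94 °C 3 min, then 30 cycles of 94/58/72 °C for 30 s each. Products run on 15% native PAGE in TBE and silver stained.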

Compound | IC50 (MDA-MB-231) | IC50 (MCF7 [1]) | IC50 (HeLa) | Drug uptake [2] | Drug uptake [3] | Activity (MCF7 [4]) | Activity (MCF7 [5]) | Activity (MCF7 [6]) | Activity [7] | Activity [8] | ΔTm [9] | ΔTm [10] | Activity [11] | Activity [12]
Brc1ccccc1-c1nc2c3cccnc3c3ncccc3c2[nH]1 | 36 µM | 27.3 µM | 7.9 µM | Active | Active |  |  |  |  |  |  |  |  | 
c1ccc(-c2nc3c4cccnc4c4ncccc4c3[nH]2)cc1 | 74.2 µM | 72.6 µM | 5.1 µM | Not Active | Not Active |  |  |  |  |  |  |  |  | 
Brc1ccc(-c2nc3c4cccnc4c4ncccc4c3[nH]2)cc1 | 3.6 µM | 22.9 µM | 8.5 µM | Active | Active | Active | <20% | Active | 9.4% | 23% | 3.4 °C | 6.4 °C | Dose-dependent effect | Dose-dependent effect
O=S(=O)(O)c1ccccc1-c1nc2c3cccnc3c3ncccc3c2[nH]1 | 152 µM | 162 µM | 240 µM | Not Active | Not Active |  |  |  |  |  |  |  |  | 
O=S(=O)(O)c1ccc(-c2nc3c4cccnc4c4ncccc4c3[nH]2)cc1 | 60 µM | 184 µM | 62.4 µM | Not Active | Not Active |  |  |  |  |  |  |  |  | 
